Measured values from different studies.
Compare with care: the assays were run in different laboratories.
Method: competition with immobilised ligand
RPS6KA6 C-terminal kinase domain: Ribosomal protein S6 kinase alpha-6, C-terminal kinase domain (RPS6KA6, Homo sapiens, UniProt Q9UK32)
RPS6KA6 N-terminal kinase domain: Ribosomal protein S6 kinase alpha-6, N-terminal kinase domain (RPS6KA6, Homo sapiens, UniProt Q9UK32)

CN(C)c1ncc(F)c(-c2cnn3ncccc23)n1
remaining binding (RPS6KA6 C-terminal kinase domain; binding; 1 µM): 98%

O=C(NCCCN1CCOCC1)c1ccc(Nc2ncc(Cl)c(-c3ccc(Cl)s3)n2)cc1
remaining binding (RPS6KA6 C-terminal kinase domain; binding; 1 µM): 85%

CNC(=O)[C@@H]1CC[C@@H](n2c(-c3ccc4cnccc4c3)nc3ccc(C(=O)NCc4cccc(C(N)=O)c4)cc32)C1
remaining binding (RPS6KA6 C-terminal kinase domain; binding; 1 µM): 97%

Cc1cnc(Nc2ccc(C(=O)N3CCC(N4CCCC4)CC3)cc2)nc1-c1cc2ccccc2s1
remaining binding (RPS6KA6 C-terminal kinase domain; binding; 1 µM): 72%

Cc1cnn2ncc(-c3ccnc(N(C)C)n3)c2c1
remaining binding (RPS6KA6 N-terminal kinase domain; binding; 1 µM): 82%

O=C(O)[C@H]1[C@H](Cn2nnc3ccccc3c2=O)CC[C@@H]1C(=O)c1ccc(OCCC2CCOCC2)cc1
remaining binding (RPS6KA6 C-terminal kinase domain; cell-free assay; 1 µM): 97%

O=C(c1ccc(Nc2ncc(Cl)c(-c3cc4ccccc4s3)n2)cc1)N1CCC(N2CCCC2)CC1
remaining binding (RPS6KA6 N-terminal kinase domain; binding; 1 µM): 46%

N[C@@H]1CCN(c2nccc(-c3cnn4ncccc34)n2)C1
remaining binding (RPS6KA6 N-terminal kinase domain; binding; 1 µM): 100%

O=C(NCCCN1CCOCC1)c1ccc(Nc2nccc(-c3cc4ccccc4s3)n2)cc1
remaining binding (RPS6KA6 N-terminal kinase domain; binding; 1 µM): 67%

COc1cnc(Nc2cccc(S(N)(=O)=O)c2)nc1N1CCN(c2ccccc2)C(=O)C1
remaining binding (RPS6KA6 C-terminal kinase domain; binding; 1 µM): 92%

O=C(O)c1cc(-c2ccc(C3CCNCC3)cc2)c2ccc(-c3ccc(C(F)(F)F)cc3)cc2c1
remaining binding (RPS6KA6 N-terminal kinase domain; cell-free assay; 1 µM): 100%

CC1CCCN1c1nccc(-c2cnn3ncccc23)n1 (stereo not shown)
remaining binding (RPS6KA6 N-terminal kinase domain; binding; 1 µM): 99%

O=C(Nc1c[nH]nc1C(=O)NC1CCNCC1)c1cc(F)cc(F)c1
remaining binding (RPS6KA6 N-terminal kinase domain; binding; 1 µM): 94%

COc1ncc2cc3ccccc3nc2c1C#N
remaining binding (RPS6KA6 C-terminal kinase domain; cell-free assay; 5 µM): 73%

O=C1NC(c2ccccn2)Sc2ccccc21 (stereo not shown)
remaining binding (RPS6KA6 N-terminal kinase domain; cell-free assay; 1 µM): 96%

COc1cnc(Nc2cccc(S(N)(=O)=O)c2)nc1N1CCN(c2ccccc2)CC1
remaining binding (RPS6KA6 N-terminal kinase domain; binding; 1 µM): 73%

CN(C)c1nccc(-c2cnc3ncccn23)n1
remaining binding (RPS6KA6 C-terminal kinase domain; binding; 1 µM): 90%

NS(=O)(=O)c1cc(NC(=O)C2(c3ccccc3Cl)CC2)ccc1Oc1cccc(Cl)c1
remaining binding (RPS6KA6 N-terminal kinase domain; cell-free assay; 1 µM): 100%

c1cncc(-c2cccc(Nc3nccc(NC4CCCCC4)n3)c2)c1
remaining binding (RPS6KA6 N-terminal kinase domain; binding; 10 µM): 50%

CN([C@@H]1CCc2c(CC(=O)O)c3ccccc3n2C1)S(=O)(=O)c1ccc(F)cc1
remaining binding (RPS6KA6 C-terminal kinase domain; cell-free assay; 1 µM): 100%

O=C(c1ccc(Nc2ncc(Cl)c(-c3ccc(Cl)s3)n2)cc1)N1CCC(N2CCCC2)CC1
remaining binding (RPS6KA6 N-terminal kinase domain; binding; 1 µM): 41%

CN(C)c1nccc(-c2cnn3ncccc23)n1
remaining binding (RPS6KA6 C-terminal kinase domain; binding; 1 µM): 100%

FC(F)(F)Oc1cccc(-c2cnc3ccc(-c4ccncc4)nn23)c1
remaining binding (RPS6KA6 C-terminal kinase domain; binding; 5 µM): 34%

O=C(NS(=O)(=O)c1ccc(NCC2CCOCC2)c([N+](=O)[O-])c1)c1ccc(N2CCN(Cc3ccc(C(F)(F)F)cc3-c3ccc(Cl)cc3)CC2)cc1Oc1cnc2[nH]ccc2c1
remaining binding (RPS6KA6 C-terminal kinase domain; cell-free assay; 1 µM): 100%

O=C(c1ccc(Nc2nccc(-c3cc4ccccc4s3)n2)cc1)N1CCC(N2CCCC2)CC1
remaining binding (RPS6KA6 C-terminal kinase domain; binding; 1 µM): 63%

CN(c1nccc(-c2cnn3ncccc23)n1)C1CC1
remaining binding (RPS6KA6 N-terminal kinase domain; binding; 1 µM): 83%

O=C(NCC1CCOCC1)c1n[nH]cc1NC(=O)c1c(F)cccc1F
remaining binding (RPS6KA6 C-terminal kinase domain; binding; 1 µM): 99%

C[C@@H]1CN(c2cc(-c3nn(C)c4ccc(OC5(C)CC5)cc34)ncn2)C[C@H](C)O1
remaining binding (RPS6KA6 C-terminal kinase domain; cell-free assay; 1 µM): 79%

CCN1CCN(Cc2ccc(C(=O)Nc3ccc(C)c(Oc4ccc5c(c4)CC(=O)N5)c3)cc2C(F)(F)F)CC1
remaining binding (RPS6KA6 C-terminal kinase domain; binding; 1 µM): 89%

CCS(=O)(=O)c1cc2cc(C[C@@](O)(CC(C)(C)c3ccc(F)cc3C(N)=O)C(F)(F)F)[nH]c2cn1
remaining binding (RPS6KA6 N-terminal kinase domain; cell-free assay; 1 µM): 100%

Nc1ncc2c(n1)-c1c([nH]c3ccc(C#CC4CC4)cc13)CCCC2
remaining binding (RPS6KA6 N-terminal kinase domain; binding; 1 µM): 78%
